Results published in ChEMBL document CHEMBL1687796, “Synthesis and spectrum of the neoglycoside ACHN-490” (2010).
Values after ≈ are worked out from the molar mass of the structure shown.

How the values were obtained:
Assay type in all cases: functional
Citrobacter = experiment: Antibacterial activity against Citrobacter spp. by broth microdilution method
How it was run: (§1)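 MICs were determined by CLSI broth microdilution against clinical isolate panels that included aminoglycoside-resistant isolates. […] MIC90 was derived per group and not calculated when n was <10. Imipenem, ceftobiprole, ciprofloxacin and tigecycline MICs were also determined for the resistant isolates.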

Escherichia coli = experiment: Antibacterial activity against Escherichia coli by broth microdilution method; how it was run: as §1
Enterobacter sp. = experiment: Antibacterial activity against Enterobacter spp. by broth microdilution method; how it was run: as §1
Klebsiella sp. = experiment: Antibacterial activity against Klebsiella spp. by broth microdilution method; how it was run: as §1
Proteus mirabilis = experiment: Antibacterial activity against Proteus mirabilis by broth microdilution method; how it was run: as §1
[1] = Antibacterial activity against indole positive Proteae by broth microdilution method; how it was run: as §1
Serratia sp. = experiment: Antibacterial activity against Serratia spp. by broth microdilution method; conditions: Serratia sp. (in: enterobacteria); how it was run: as §1
Acinetobacter sp. = experiment: Antibacterial activity against Acinetobacter spp. by broth microdilution method; how it was run: as §1
Pseudomonas aeruginosa = experiment: Antibacterial activity against Pseudomonas aeruginosa by broth microdilution method; how it was run: as §1
Staphylococcus sp. = experiment: Antibacterial activity against Staphylococcus spp. by broth microdilution method; how it was run: as §1

Compound	MIC50 (Citrobacter)	MIC50 (Escherichia coli)	MIC90 (Escherichia coli)	MIC50 (Enterobacter sp.)	MIC90 (Enterobacter sp.)	MIC50 (Klebsiella sp.)	MIC90 (Klebsiella sp.)	MIC50 (Proteus mirabilis)	MIC90 (Proteus mirabilis)	MIC50 [1]	MIC50 (Serratia sp.)	MIC50 (Acinetobacter sp.)	MIC90 (Acinetobacter sp.)	MIC50 (Pseudomonas aeruginosa)	MIC90 (Pseudomonas aeruginosa)	MIC50 (Staphylococcus sp.)	MIC90 (Staphylococcus sp.)
Nc1nc(/C(=N/O)C(=O)N[C@@H]2C(=O)N3C(C(=O)O)=C(/C=C4\CCN([C@@H]5CCNC5)C4=O)CS[C@H]23)ns1 [CEFTOBIPROLE]	1 µg/mL (≈ 1.87 µM)	> 32 µg/mL	> 32 µg/mL	> 32 µg/mL	> 32 µg/mL	> 32 µg/mL	> 32 µg/mL	0.125 µg/mL (≈ 0.234 µM)	> 32 µg/mL	> 32 µg/mL	> 32 µg/mL	> 32 µg/mL	> 32 µg/mL	16 µg/mL (≈ 29.9 µM)	> 32 µg/mL		
O=C(O)c1cn(C2CC2)c2cc(N3CCNCC3)c(F)cc2c1=O [CIPROFLOXACIN]	8 µg/mL (≈ 24.1 µM)	> 16 µg/mL	> 16 µg/mL	1 µg/mL (≈ 3.02 µM)	> 16 µg/mL	16 µg/mL (≈ 48.3 µM)	> 16 µg/mL	2 µg/mL (≈ 6.04 µM)	> 16 µg/mL	16 µg/mL (≈ 48.3 µM)	4 µg/mL (≈ 12.1 µM)	> 16 µg/mL	> 16 µg/mL	8 µg/mL (≈ 24.1 µM)	> 16 µg/mL	16 µg/mL (≈ 48.3 µM)	> 16 µg/mL
C[C@@H](O)[C@H]1C(=O)N2C(C(=O)O)=C(SCCNC=N)C[C@H]12 [IMIPENEM ANHYDROUS]	0.5 µg/mL (≈ 1.67 µM)	0.125 µg/mL (≈ 0.418 µM)	0.25 µg/mL (≈ 0.835 µM)	1 µg/mL (≈ 3.34 µM)	4 µg/mL (≈ 13.4 µM)	0.25 µg/mL (≈ 0.835 µM)	> 16 µg/mL	4 µg/mL (≈ 13.4 µM)	8 µg/mL (≈ 26.7 µM)	1 µg/mL (≈ 3.34 µM)	1 µg/mL (≈ 3.34 µM)	2 µg/mL (≈ 6.68 µM)	> 16 µg/mL	4 µg/mL (≈ 13.4 µM)	16 µg/mL (≈ 53.4 µM)		
